Experimental data taken from ChEMBL document CHEMBL3352270, “Antimalarial activity of abietane ferruginol analogues possessing a phthalimide group” (Bioorg Med Chem Lett, 2014).
Values after ≈ are worked out from the molar mass of the structure shown.

How the values were obtained:
Plasmodium falciparum [1] = assay: microbe, parasite or virus in culture; assay type: functional, organism-based; conditions: 3D7, 72 h
[2] = Selectivity index, ratio of cytotoxic EC50 against human cells to EC50 for Plasmodium falciparum 3D7; conditions: human cells (cell line not named)
HepG2 = assay: Cytotoxicity against human HepG2 cells; assay type: functional, cell-based
Raji = assay: Cytotoxicity against human Raji cells; assay type: functional, cell-based
BJ = assay: Cytotoxicity against human BJ cells; assay type: ADME, cell-based
HEK293 = assay: Cytotoxicity against HEK293 cells; assay type: functional, cell-based; conditions: Homo sapiens
Plasmodium falciparum [3] = assay: microbe, parasite or virus in culture; assay type: functional, organism-based; conditions: K1, 72 h
[4] = Selectivity index, ratio of cytotoxic EC50 against human cells to EC50 for Plasmodium falciparum K1; conditions: human cells (cell line not named)
Plasmodium falciparum [5] = assay: Antimalarial activity against Plasmodium falciparum K1; assay type: functional, organism-based
How it was run: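 Chloroquine-resistant K1 strain of P. falciparum; […].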

Plasmodium falciparum [6] = assay: Antimalarial activity against Plasmodium falciparum D10; assay type: functional
[7] = Selectivity index, ratio of cytotoxicity against CHO cells to IC50 for Plasmodium falciparum K1; assay type: toxicity, cell-based; conditions: hamster, read-out: Selectivity Index
[8] = Selectivity index, ratio of cytotoxicity against CHO cells to IC50 for Plasmodium falciparum D10; assay type: toxicity, cell-based; conditions: hamster, read-out: Selectivity Index
[9] = Selectivity index, ratio of cytotoxicity against human HepG2 cells to IC50 for Plasmodium falciparum K1; assay type: toxicity, cell-based; conditions: read-out: Selectivity Index
[10] = Selectivity index, ratio of cytotoxicity against human HepG2 cells to IC50 for Plasmodium falciparum D10; assay type: toxicity, cell-based; conditions: read-out: Selectivity Index
Plasmodium falciparum [11] = assay: Antimalarial activity against Plasmodium falciparum D6; assay type: functional, organism-based
Plasmodium falciparum [12] = assay: Antimalarial activity against chloroquine-sensitive Plasmodium falciparum D6; assay type: functional, organism-based
Plasmodium falciparum [13] = assay: Antimalarial activity against chloroquine-resistant Plasmodium falciparum W2; assay type: functional, organism-based
Plasmodium falciparum [14] = assay: Antimalarial activity against chloroquine-resistant Plasmodium falciparum K1; assay type: functional, organism-based
[15] = Selectivity index, ratio of cytotoxicity against rat L6 cells to IC50 for Plasmodium falciparum K1; assay type: toxicity, cell-based; conditions: read-out: Selectivity Index

Structure (SMILES) | EC50 (Plasmodium falciparum [1]) | selectivity ratio [2] | EC50 (HepG2) | EC50 (Raji) | EC50 (BJ) | EC50 (HEK293) | EC50 (Plasmodium falciparum [3]) | selectivity ratio [4] | IC50 (Plasmodium falciparum [5]) | IC50 (Plasmodium falciparum [6]) | selectivity ratio [7] | selectivity ratio [8] | selectivity ratio [9] | selectivity ratio [10] | IC50 (Plasmodium falciparum [11]) | IC50 (Plasmodium falciparum [12]) | IC50 (Plasmodium falciparum [13]) | IC50 (Plasmodium falciparum [14]) | selectivity ratio [15]
CC(C)c1ccc2c(c1)CC[C@H]1[C@](C)(CN3C(=O)c4ccccc4C3=O)CCC[C@]21C | 1.36 µM | > 18.4 | > 25 µM | > 25 µM | > 25 µM | > 25 µM | 15 µM | – | – | – | – | – | – | – | – | – | – | – | –
CC(=O)c1cc2c(cc1C(C)C)CC[C@H]1[C@](C)(CN3C(=O)c4ccccc4C3=O)CCC[C@]21C | 0.086 µM | > 290 | > 25 µM | > 25 µM | > 25 µM | > 25 µM | 0.201 µM | > 124 | – | – | – | – | – | – | – | – | – | – | –
CC(=O)Oc1cc2c(cc1C(C)C)CC[C@H]1[C@](C)(CN3C(=O)c4ccccc4C3=O)CCC[C@]21C | 2.09 µM | > 12 | > 25 µM | > 25 µM | > 25 µM | > 25 µM | 15 µM | – | – | – | – | – | – | – | – | – | – | – | –
CC(C)c1cc2c(cc1O)[C@@]1(C)CCC[C@@](C)(CN3C(=O)c4ccccc4C3=O)[C@@H]1CC2 | 15 µM | – | > 25 µM | > 25 µM | > 25 µM | > 25 µM | 4 µM | > 6.3 | – | – | – | – | – | – | – | – | – | – | –
CC(C)c1cc2c(cc1O)[C@@]1(C)CCC[C@@](C)(CN)[C@@H]1CC2 | 6.67 µM | 2.6 | > 25 µM | > 25 µM | 17.4 µM | > 25 µM | 15 µM | – | – | – | – | – | – | – | – | – | – | – | –
CC(C)c1cc2c(cc1O)[C@@]1(C)CCC[C@@](C)(CN3C(=O)c4c(Cl)c(Cl)c(Cl)c(Cl)c4C3=O)[C@@H]1CC2 | 15 µM | – | > 25 µM | > 25 µM | > 25 µM | > 25 µM | 15 µM | – | – | – | – | – | – | – | – | – | – | – | –
CC(=O)Oc1cc2c(cc1C(C)C)CC[C@H]1[C@](C)(CN3C(=O)c4c(Cl)c(Cl)c(Cl)c(Cl)c4C3=O)CCC[C@]21C | 15 µM | – | > 25 µM | > 25 µM | > 25 µM | > 25 µM | 15 µM | – | – | – | – | – | – | – | – | – | – | – | –
CC(=O)Oc1cc2c(cc1C(C)C)C(=O)C[C@H]1[C@](C)(CN3C(=O)c4c(Cl)c(Cl)c(Cl)c(Cl)c4C3=O)CCC[C@]21C | 15 µM | – | > 25 µM | > 25 µM | > 25 µM | > 25 µM | 15 µM | – | – | – | – | – | – | – | – | – | – | – | –
CC(=O)Oc1cc2c(cc1C(C)C)/C(=N/NS(=O)(=O)c1ccc(C)cc1)C[C@H]1[C@](C)(CN3C(=O)c4c(Cl)c(Cl)c(Cl)c(Cl)c4C3=O)CCC[C@]21C | 15 µM | – | > 25 µM | > 25 µM | > 25 µM | > 25 µM | 15 µM | – | – | – | – | – | – | – | – | – | – | – | –
CC(C)c1cc2c(cc1O)[C@@]1(C)CCC[C@@](C)(C=O)[C@@H]1CC2 [18-OXOFERRUGINOL] | 15 µM | – | > 25 µM | > 25 µM | > 25 µM | > 25 µM | 15 µM | – | – | – | – | – | – | – | – | – | – | – | –
CCN(CC)CCCC(C)Nc1ccnc2cc(Cl)ccc12 (stereo not given) [CHLOROQUINE] | 0.023 µM | – | > 25 µM | > 25 µM | > 25 µM | > 25 µM | 0.69 µM | – | – | – | – | – | – | – | – | – | – | – | –
CC(C)c1cc2c(cc1O)[C@@]1(C)CCCC(C)(C)[C@@H]1CC2 [FERRUGINOL] | 2.47 µM | 4.6 | > 25 µM | 11.5 µM | 19.6 µM | > 25 µM | 1.33 µM | 8.6 | < 1 µg/mL | < 1 µg/mL | > 65 | > 65 | > 65 | > 65 | 1.95 µg/mL (≈ 6.81 µM) | 4.2 µg/mL (≈ 14.7 µM) | 3.5 µg/mL (≈ 12.2 µM) | 900 nM | 15.6
CC(C)=CCC[C@]1(C)C=Cc2c(O)c3c(c(CC=C(C)C)c2O1)O[C@]12C(=C[C@@H]4C[C@H]1C(C)(C)O[C@@]2(C/C=C(/C)C(=O)O)C4=O)C3=O [GAMBOGIC ACID] | – | – | < 2 µM | 0.24 µM | 0.21 µM | 0.21 µM | – | – | – | – | – | – | – | – | – | – | – | – | –
